The values below come from ChEMBL document CHEMBL3098084, “Synthesis and preliminary evaluation of a new fluorine-18 labelled triazine derivative for PET imaging of cannabinoid CB2 receptor” (Bioorg Med Chem Lett, 2014).

Series [1] is described as follows: Apparent terminal half life in CD-1 mouse at 3 mg/kg, iv. The series is classed as ADME, organism-based. Set-up: dose 3 mg/kg, route intravenous. The conditions noted are these: in vivo, read-out: betat1/2(app) (converted). An outline of the steps: (§1)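 Male CD1 mice got a single intravenous dose of 3 mg/kg. Drug levels were measured in plasma and brain. The first sampling time was 5 min post-dose. Apparent terminal half-life and brain/plasma AUC(0-inf) were derived from the concentration-time profiles.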

Series [2] in a line: Cmax in brain of CD-1 mouse at 3 mg/kg, iv after 5 mins. The series is classed as ADME, organism-based. Set-up: dose 3 mg/kg, route intravenous. An outline of the steps: as §1
The target in series [3] is T1, Cannabinoid receptor 2 (Homo sapiens, UniProt P34972). Kind of series: Agonist activity at human CB2 receptor expressed in CHO CRE-luc cells. The series is classed as functional, cell-based.
The target in series [4] is T1, Cannabinoid receptor 2. Kind of series: Binding affinity to human CB2 receptor expressed in CHO cells. The series is classed as cell-based.
Series [5] can be described thus: Drug uptake in cerebellum of baboon neuroinflammation model at 110 +/- 34 MBq, iv after 20 mins by PET imaging analysis. Type of series: ADME, organism-based. The conditions noted are these: papio anubis, in vivo. An outline of the steps:
(§2)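 Baboons (Papio anubis) received [¹⁸F]-d₂-3 (110 34 MBq) iv. PET images were acquired over 180 min on a Siemens Biograph mCT camera with arterial blood sampling. Regional time-activity curves (frontal, occipital, temporal and parietal cortex, cerebellum) were expressed as SUV, and whole-brain uptake as percent injected dose. Where used, LPS (0.05 or 0.1 mg/kg) was given iv 4 h before the radiotracer.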

Series [6] is described as follows: Drug uptake in perietal cotrex of baboon neuroinflammation model at 110 +/- 34 MBq, iv after 20 mins by PET imaging analysis. Type of series: ADME, organism-based, Parietal cortex. The conditions noted are these: papio anubis, in vivo. An outline of the steps: as §2
Series [7] can be described thus: Drug uptake in temporal cotrex of baboon neuroinflammation model at 110 +/- 34 MBq, iv after 20 mins by PET imaging analysis. Type of series: ADME, organism-based, Temporal cortex. Particulars: papio anubis, in vivo. The procedure, abridged:
as §2

Series [8] in a line: Drug uptake in occipital cotrex of baboon neuroinflammation model at 110 +/- 34 MBq, iv after 20 mins by PET imaging analysis. The series is classed as ADME, organism-based, Occipital cortex. The conditions noted are these: papio anubis, in vivo. An outline of the steps: as §2
Series [9] can be described thus: Drug uptake in frontal cortex of baboon neuroinflammation model at 110 +/- 34 MBq, iv after 20 mins by PET imaging analysis. The conditions noted are these: papio anubis, in vivo. The series is classed as ADME, organism-based. An outline of the steps: as §2
The next series concerns Brain. Nature of the series: Drug uptake in whole brain of baboon neuroinflammation model at 110 +/- 34 MBq, iv after 20 mins by PET imaging analysis. Particulars: papio anubis, in vivo. Type of series: ADME, organism-based. An outline of the steps: as §2
A short description of series [10]: Drug metabolism in baboon neuroinflammation model plasma assessed as compound remaining at 110 +/- 34 MBq, iv administered 180 mins post LPS-challenge by HPLC analysis. Type of series: ADME, organism-based. The conditions noted are these: papio anubis, read-out: Stability. The procedure, abridged:
(§3)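 Radiotracer [¹⁸F]-d₂-3 (110 34 MBq) was given iv to rhesus macaque or baboon, with arterial blood sampled over 180 min. Parent fraction in plasma was determined by reverse-phase HPLC in a subset of samples. Where used, LPS (0.05 or 0.1 mg/kg) was given iv 4 h before the radiotracer.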

A short description of series [11]: Drug metabolism in baboon neuroinflammation model plasma assessed as compound remaining at 110 +/- 34 MBq, iv after 180 mins by HPLC analysis. The series is classed as ADME, organism-based. Particulars: papio anubis, read-out: Stability. The procedure, abridged: as §3
Series [12] can be described thus: Drug metabolism in rhesus monkey plasma assessed as compound remaining at 110 +/- 34 MBq, iv after 180 mins by HPLC analysis. Type of series: ADME, organism-based, Macaca mulatta. Particulars: read-out: Stability. An outline of the steps:
as §3

A further series addresses Cannabinoid receptor 1 (Homo sapiens, UniProt P21554). Kind of series: Binding affinity to human CB1 receptor.
For series [13], the target named is T1, Cannabinoid receptor 2. Nature of the series: Binding affinity to human CB2 receptor.

T1 sequence (P34972 whole entry): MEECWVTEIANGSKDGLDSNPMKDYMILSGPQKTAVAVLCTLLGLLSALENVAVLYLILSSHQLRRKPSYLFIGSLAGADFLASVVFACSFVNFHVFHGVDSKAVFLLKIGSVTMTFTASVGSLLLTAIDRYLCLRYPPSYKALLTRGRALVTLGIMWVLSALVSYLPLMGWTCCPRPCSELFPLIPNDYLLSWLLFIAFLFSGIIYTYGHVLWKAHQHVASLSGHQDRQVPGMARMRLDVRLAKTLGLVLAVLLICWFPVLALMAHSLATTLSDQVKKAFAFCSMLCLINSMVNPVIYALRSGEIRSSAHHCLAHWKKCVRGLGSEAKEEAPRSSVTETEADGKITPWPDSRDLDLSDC
Cannabinoid receptor 1, sequence (P21554 whole entry): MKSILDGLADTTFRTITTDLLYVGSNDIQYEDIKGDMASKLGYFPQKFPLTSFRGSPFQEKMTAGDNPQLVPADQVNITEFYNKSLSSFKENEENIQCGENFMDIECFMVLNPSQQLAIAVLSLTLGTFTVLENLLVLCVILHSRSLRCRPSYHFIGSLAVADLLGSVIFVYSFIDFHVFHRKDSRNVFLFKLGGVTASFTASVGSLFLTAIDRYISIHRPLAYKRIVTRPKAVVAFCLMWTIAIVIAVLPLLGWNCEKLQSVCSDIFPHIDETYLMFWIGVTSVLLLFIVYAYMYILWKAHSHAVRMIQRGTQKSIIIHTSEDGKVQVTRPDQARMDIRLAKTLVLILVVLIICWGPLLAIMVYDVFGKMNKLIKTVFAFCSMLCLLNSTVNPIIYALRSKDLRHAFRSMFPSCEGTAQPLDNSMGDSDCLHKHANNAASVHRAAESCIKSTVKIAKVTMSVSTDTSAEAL

Take `CC(C)(O)c1cc(-c2nc(NCCc3ccc(F)cc3)nc(OCF)n2)ccc1Cl`: the half-life in series [1] is 57.6 min. The same compound came in with a maximum concentration (Cmax) in [2] of 2300 ng/g. Besides, the EC50 on Cannabinoid receptor 2 [3] is 0.78 nM. Besides, the 50% inhibitory concentration (IC50) at Cannabinoid receptor 2 [4] was found to be 1.4 nM.
`[2H]C([2H])([18F])Oc1nc(NCCc2ccc(F)cc2)nc(-c2ccc(Cl)c(C(C)(C)O)c2)n1`: the SUV in [5], in series [6], in [7], in series [8] and in series [9] was 0.7 g/mL in each case. This compound came in with a Drug uptake with Brain of 0.5 %ID. The remaining at 3 h in series [10] was 15%; in [11] it was 35%; in [12], 35%.
Consider `COc1nc(NCCc2ccc(F)cc2)nc(-c2ccc(Cl)c(C(C)(C)O)c2)n1`, for which the concentration for half-maximal inhibition (IC50) at Cannabinoid receptor 1 is 300 nM; at Cannabinoid receptor 2 [13] it was 0.58 nM.
